The structures appear in SMILES notation. About 1,000 (0.33%) of roughly 300,000 compounds were called active.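 How the source made its calls: active means inhibition above the mean of all tested compounds plus 3 SD, set per screening campaign (cut at about 45% in these data); inactive means the rest.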 The sample as a whole holds a higher share of actives than the screen did.

For this experiment, the system named is HCV core protein (residues 1-106) dimerization. Put plainly: blockers of core106 self-association – biochemical, TR-FRET, high-throughput, primary screen (AID 1899). To be noted: TR-FRET GST/Flag-core106 dimerization, 1536-well; at 5 µM; stronger effect = higher value. An outline of the steps:
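Assay system: GST-tagged and Flag-tagged HCV core protein residues 1-106 / Times: compound-protein-antibody incubation 4 h at 22.5 °C / Signal: time-resolved FRET, ex 340 nm, em 617 and 671 nm / Evaluation: % inhibition based on acceptor/donor emission ratio / Benchmarks: wells lacking GST-core106 and wells with excess unlabelled core106 / Repeats: singlicate, one well per compound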
In general terms: TR-FRET usually uses a lanthanide donor and a delayed reading to cut background.
Usually inhibition stands for the relative decrease from the control value, in per cent. `CSC1=NP(=S)(SC)N(C)c2nc3n(c21)CCC3` (stereo not given): the inhibition was 8.93% (inactive).
As for `Cc1cccc(N2C(=O)NC(=O)/C(=C\c3cnn(-c4ccccc4)c3)C2=O)c1`, the inhibition was 46.9% (active).
As for `CN1C2C=C(N(C(=O)c3ccc(Cl)cc3)c3ccccc3)CC1CC2` (stereo not given), the figure is -2.38% (inactive); as for `O=C1NC(=O)N(c2ccccc2)C(=O)/C1=C/c1ccc([N+](=O)[O-])s1`, -5.13% (inactive).
As for `COc1cccc(N2C(=O)NC(=O)/C(=C\c3cn(C)c4ccccc34)C2=O)c1`, the figure is -2.56% (inactive).

The record behind these values is PubChem BioAssay AID1899 (The Scripps Research Institute Molecular Screening Center, 2009).
